ChEMBL document CHEMBL3994584, “Identification of novel fluorescent probes preventing PrPSc replication in prion diseases” (Eur J Med Chem, 2017)

Assay: Antiprion activity against mouse prion protein RML infected mouse ScN2a cells assessed as reduction in proteinase K-resistant PrPSc level incubated for 5 days followed by proteinase K digestion by Western blot method
Details: 120 h
Procedure, shortened: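 RML-infected ScN2a cells were treated with 0.1, 1 and 10 μM for 5 days, with DMSO ≤0.1% final. Lysates (500 μg protein) were digested with 10 μg PK for 1 h at 37 °C, stopped with 2 mM PMSF and ultracentrifuged. Pellets were run on SDS-PAGE and immunoblotted with anti-PrP Fab W226, with ECL detection. Densitometry gave PK-resistant PrPSc over total PrP, with untreated set to 100%. Three independent experiments.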

| SMILES | EC50 (read-out: EC50) [nM] | EC50 (read-out: pEC50 (converted)) [nM] |
| --- | --- | --- |
| Cc1cccc(Nc2nc(-c3ccc(-c4cccnc4)cc3)cs2)n1 | 68 | 69.2 |
| Cc1cccc(Nc2nc(-c3ccc(-c4ccnc(N5CCN(C)CC5)c4)cc3)cs2)n1 | 759 | 759 |
| Cc1ccc(Nc2nc(-c3ccccn3)cs2)nc1 | 860 | 851 |
| Cc1cccc(Nc2nc(-c3ccc(O)c(O)c3)cs2)n1 | 2500 | 2510 |
| Cc1cccc(Nc2nc(-c3ccc(-c4ccnc(OC(C)C)c4)cc3)cs2)n1 | 2840 | 2820 |
| COc1ccc(-c2csc(Nc3ccc(C)cn3)n2)c(OC)c1 | 3130 | 3160 |
| COc1ccc(-c2csc(Nc3cnccn3)n2)cc1OC | 15600 | 15500 |
| Cc1cccc(Nc2nc(-c3ccc(-c4ccc(N5CCN(C)CC5)nc4)cc3)cs2)n1 | 96 | 95.5 |
| c1ccc(-c2cc(-c3csc(Nc4ccccn4)n3)on2)cc1 | 600 | 603 |
| c1ccc(-c2ccc(-c3csc(Nc4ccc5ccccc5n4)n3)s2)nc1 | 2010 | 2000 |
| COc1ccc(-c2csc(Nc3ncccc3C)n2)cc1OC | 7290 | 7240 |
| Cc1cccc(Nc2nc(-c3ccc(-c4ccc(OC(C)C)nc4)cc3)cs2)n1 | 5860 | 5890 |
| Cc1ccc(Nc2nc3c(s2)Cc2ccccc2-3)nc1 | 2440 | 2450 |
| COCCOc1cc(-c2ccc(-c3csc(Nc4cccc(C)n4)n3)cc2)ccn1 | 153 | 155 |
| COc1ccc(-c2csc(Nc3cc(C)ccn3)n2)cc1OC | 1000 | 1000 |
| Cc1cccc(Nc2nc(-c3ccc(-c4c(C)noc4C)cc3)cs2)n1 | 2130 | 2140 |
| COc1ccc(-c2csc(Nc3ccc(C)cn3)n2)cc1OC | 790 | 794 |
| COCCOc1ccc(-c2ccc(-c3csc(NC(=O)C4CC4)n3)cc2)cn1 | 118 | 117 |
| O=C(Nc1nc(-c2ccc(-c3ccncc3)cc2)cs1)C1CC1 | 173 | 174 |
| Cc1ccc(Nc2nc(-c3ccc(-c4ccccn4)s3)cs2)nc1 | 1230 | 1230 |
| Cc1ccnc(Nc2nc(-c3ccncc3)cs2)c1 | 4950 | 5010 |

| SMILES | EC50 (read-out: EC50) [nM] | EC50 (read-out: pEC50 (converted)) [nM] |
| --- | --- | --- |
| FC(F)(F)c1csc(Nc2ccc3ccccc3n2)n1 | 8660 | 8710 |
| COc1ccc(-c2csc(Nc3ccccn3)n2)cc1OC | 1220 | 1230 |
| Cc1cccc(Nc2nc(-c3ccc(-c4ccc[n+]([O-])c4)cc3)cs2)n1 | 203 | 204 |
| COc1ccc(Nc2nc(-c3cc(-c4ccccc4)no3)cs2)nc1 | 230 | 229 |
| COc1ccc(-c2ccc(-c3csc(Nc4cccc(C)n4)n3)cc2)cn1 | 140 | 141 |
| Cc1cccc(Nc2nc(-c3ccc(-c4ccncc4)cc3)cs2)n1 | 87 | 87.1 |
| O=C(Nc1nc(-c2ccc(-c3ccccc3)cc2)cs1)C1CC1 | 248 | 245 |
| COc1ccc(-c2csc(Nc3cccnc3)n2)cc1OC | 28000 | 28200 |
| c1ccc2oc(-c3csc(Nc4ccc(-c5cnco5)cc4)n3)cc2c1 | 228 | 229 |
| c1ccc(-c2cc(-c3csc(Nc4ccc5ccccc5n4)n3)on2)cc1 | 800 | 794 |
| COc1ccc(-c2csc(NC(=O)c3ccc4ccccc4n3)n2)cc1OC | 8180 | 8130 |
| CC(=O)Nc1nc(-c2ccc(-c3ccccc3)cc2)cs1 | 119 | 120 |
| Cc1cccc(Nc2nc(-c3ccc(-c4ccc(N(C)C)nc4)cc3)cs2)n1 | 69 | 69.2 |
| CC(=O)Nc1ccc(-c2csc(Nc3ccccn3)n2)cc1 | 8500 | 8510 |
| Cc1ccnc(Nc2nc(-c3cc(-c4ccc(Cl)cc4)no3)cs2)c1 | 850 | 851 |
| Oc1ccc(-c2csc(Nc3ccccn3)n2)cc1O | 10000 | 10000 |
| Cc1cccc(Nc2nc(-c3ccc(-c4ccncc4C)cc3)cs2)n1 | 618 | 617 |
| Cc1ccnc(Nc2nc(-c3cc(-c4ccccc4)no3)cs2)c1 | 1270 | 1260 |
| Cc1ccc(Nc2nc(-c3cc(-c4ccccc4)no3)cs2)nc1 | 940 | 933 |
| Cc1ccc(Nc2nc(-c3ccncc3)cs2)nc1 | 1570 | 1580 |
| COc1ccc(-c2csc(Nc3ccccc3)n2)cc1OC | 8200 | 8130 |

| SMILES | EC50 (read-out: EC50) [nM] | EC50 (read-out: pEC50 (converted)) [nM] |
| --- | --- | --- |
| CN1CCN(c2cc(-c3ccc(-c4csc(NC(=O)C5CC5)n4)cc3)ccn2)CC1 | 682 | 676 |
| Cc1cccc(Nc2nc(-c3ccc(O)cc3O)cs2)n1 | 3900 | 3890 |
| Cc1ccc(Nc2nc(-c3cccc(C#N)c3)cs2)nc1 | 2290 | 2290 |
| Cc1cccc(Nc2nc(-c3ccc(-c4ccnc(N(C)C)c4)cc3)cs2)n1 | 123 | 123 |
| COc1ccc(-c2csc(Nc3ccc(C(F)(F)F)cn3)n2)cc1OC | 2530 | 2510 |
| Cc1cccc(Nc2nc(-c3cc(-c4ccccc4)no3)cs2)n1 | 820 | 813 |
| COc1ccc(-c2csc(Nc3ccc(C)cn3)n2)cc1 | 3030 | 3020 |
| COc1ccc(-c2csc(Nc3cccc(C)n3)n2)cc1OC | 3010 | 3020 |
| COCCOc1cc(-c2ccc(-c3csc(NC(=O)C4CC4)n3)cc2)ccn1 | 1320 | 1320 |
| NS(=O)(=O)c1ccc(Nc2nc(-c3ccc(O)c(O)c3)cs2)cc1 | 13500 | 13500 |
| Cc1cc(-c2ccc(-c3csc(Nc4cccc(C)n4)n3)cc2)ccn1 | 400 | 398 |
| Cc1ccc(Nc2nc(-c3ccccc3)cs2)nc1 | 7880 | 7940 |
| Cc1cccc(Nc2nc(-c3ccc(-c4cc[n+]([O-])cc4)cc3)cs2)n1 | 559 | 562 |
| COc1ccc(-c2csc(Nc3ccncc3)n2)cc1OC | 6380 | 6460 |
| Cc1cccc(Nc2nc(-c3ccc(-c4ccnn4C)cc3)cs2)n1 | 89 | 89.1 |
| CN1CCN(c2cccc(Nc3nc(-c4ccc(-c5ccccc5)cc4)cs3)n2)CC1 | 1180 | 1170 |
| COc1ccc(-c2csc(N(C)c3ccc4ccccc4n3)n2)cc1OC | 140 | 141 |
| CN(C)c1cccc(Nc2nc(-c3ccc(-c4ccccc4)cc3)cs2)n1 | 699 | 692 |
| O=C(CN1CCCC1)Nc1ccc(Cc2ccc(NC(=O)CN3CCCC3)cc2)cc1 | 1350 | 1350 |
| c1ccc2nc(Nc3nc(-c4ccncc4)cs3)ccc2c1 | 310 | 309 |
| c1ccc(-c2csc(Nc3ccc4ccccc4n3)n2)cc1 | 3080 | 3090 |

| SMILES | EC50 (read-out: EC50) [nM] | EC50 (read-out: pEC50 (converted)) [nM] |
| --- | --- | --- |
| COc1cc2c(cc1OC)-c1nc(Nc3ccc(C)cn3)sc1C2 | 5590 | 5620 |
| COc1ccc(-c2csc(Nc3ccc4ccccc4n3)n2)cc1 | 340 | 339 |
| Cc1cccc(Nc2nc(-c3ccncc3)cs2)n1 | 1000 | 1000 |
| c1ccc2nc(Nc3nc(-c4cc5ccccc5o4)cs3)ccc2c1 | 920 | 912 |
| COc1ccc(-c2csc(Nc3ncccn3)n2)cc1OC | 3940 | 3980 |
| Cc1cccc(Nc2nc(-c3ccc(-c4ccccc4)cc3)cs2)n1 | 2290 | 1260 |
| COc1ccc(NC(=O)c2csc(Nc3ccc(C)cn3)n2)cc1OC | 2440 | 2450 |
| Cc1cccc(Nc2nc(-c3ccc(N4CCN(C)CC4)cc3)cs2)n1 | 840 | 832 |
| COc1ccnc(Nc2nc(-c3cc(-c4ccccc4)no3)cs2)c1 | 250 | 251 |
| Cc1cccc(Nc2nc(-c3cc4ccccc4o3)cs2)n1 | 1460 | 1450 |
| CN(C)c1ccncc1-c1ccc(-c2csc(NC(=O)C3CC3)n2)cc1 | 109 | 110 |
| c1ccc(-c2cc(-c3csc(Nc4ccc(-c5cnco5)cc4)n3)on2)cc1 | 57 | 57.5 |
| c1cc(-c2csc(Nc3ccc(-c4cnco4)cc3)n2)ccn1 | 124 | 123 |
| c1ccc(-c2cc(-c3csc(Nc4ccncc4)n3)on2)cc1 | 4420 | 4470 |
| COc1ccc(-c2csc(Nc3ccc4ccccc4c3)n2)cc1OC | 390 | 389 |
| Cc1cccc(Nc2nc(-c3ccc(N4CCOCC4)cc3)cs2)n1 | 51 | 51.3 |
| COCCOc1ccc(-c2ccc(-c3csc(Nc4cccc(C)n4)n3)cc2)cn1 | 137 | 138 |
| COCC(=O)Nc1nc(-c2ccc(-c3ccccc3)cc2)cs1 | 1590 | 1580 |
| CN1CCN(c2ccc(-c3ccc(-c4csc(NC(=O)C5CC5)n4)cc3)cn2)CC1 | 70 | 70.8 |
| COc1ccc(-c2csc(N(C(C)=O)c3ccc4ccccc4n3)n2)cc1OC | 81 | 81.3 |
| COc1ccc(-c2csc(Nc3ccc4ccccc4n3)n2)cc1OC | 430 | 427 |
